A selection: hits, their analogues and other compounds. The true share with any hit is near 3.6%.
BB579 growth dn – yeast BB579 growth reduction in restrictive medium; S. cerevisiae BB579 growth, OD615, 48 h; inhibition, % at 10 µM; hit rate 0.51% among 140,000;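 active = inhibition above a set limit, 3 SD over the mean compound inhibition, cut at about 44% in these data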
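Assay system – yeast BB579 (DeaD) · Dosing – single compound dose of 10 µM, 0.25% DMSO final · Detection – OD615 turbidity measurement · Buffer or medium – CSMM-D restrictive synthetic medium containing dextrose (glucose) · Benchmarks – positive control amphotericin B 10 µg/mL · Incubation – 48 h exposure, 30 °C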
RAM inhibit – inhibitors of the yeast RAM network; S. cerevisiae dse1pr::URA3 reporter, 5-FOA growth OD615, 2 d; analog-sensitive cbk1-as2 kinase mutant strain; inhibition, % at 50 µM; hit rate 1.8% among 190,000; AID 868;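 active = inhibition above a set limit, 3 SD over mean compound inhibition, cut at about 8.4% in these data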;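 also: 0% = DMSO-only wells with no growth and 100% = 10 µM 1-NA-PP1 full growth; inhibition rescues growth on 5-FOA so higher OD means more RAM inhibition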
Yeast lifespan up – yeast lifespan extension | S. cerevisiae growth with nicotinamide, OD615; deaD strain in restrictive glucose medium | inhibition of the nicotinamide effect, % at 10 µM | hit rate 0.68% among 130,000 | AID 775;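 active = inhibition above a set limit, placed 3 SD over the median of all compounds, cut at about 26% in these data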;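 also: 0% = nicotinamide-treated wells and 100% = cells grown without nicotinamide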
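Measured by: optical density (absorbance) at 615 nm; System: modified budding yeast, DeaD strain; Medium: restrictive CSMM-D dextrose medium; Timing: 4 h preincubation then 48 h treatment at 30 °C.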
Measles CPE – protection of cells from measles virus. Measles virus-infected cells, CPE protection, absorbance. protection (pct of control), % at 4 µM. hit rate 1.5% among 140,000. AID 841; in the data active = protection mostly above about 24%, no sharp cut-off; inactive = mostly below about 26%
RAM efflux-def – RAM network inhibitors in efflux-deficient yeast | max inhibition, % | 1,200 tested, under 10 active | S. cerevisiae efflux-deficient reporter strain, 5-FOA growth OD615, 2 days | shares compounds with RAM inhibit | AID 1305; call rule not given here;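 also: plate controls were vehicle for no effect and reference inhibitor for full effect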
Numbers without * were called inactive.

For O=C(COC(=O)C1(c2ccccc2F)CCCC1)Nc1ncc(C(F)(F)F)cc1Cl the results were BB579 growth dn -17, RAM inhibit 12*, Yeast lifespan up 3, Measles CPE 4 and RAM efflux-def 1.
CCOC(=O)c1c(NC(=O)C2C3CCC(O3)C2C(=O)O)sc2c1CCC(CC)C2 (configuration not stated) was read as RAM inhibit 0.
CCOc1ccc(C2=Nc3ccccc3C(c3ccc(N4CCOCC4)cc3)=NN2)cc1 was read as BB579 growth dn -14, RAM inhibit 0, Yeast lifespan up -24 and Measles CPE 7.
`COc1cccc(-n2nnnc2SCC(=O)N2CCCc3ccccc32)c1` gave BB579 growth dn -44, RAM inhibit 3, Yeast lifespan up 3 and Measles CPE 18.
`CCOc1ccc(C(=S)N2CCCC2)cc1OC` gave BB579 growth dn -14, RAM inhibit 0, Yeast lifespan up 0 and Measles CPE 10.
Screening COc1cccc(/C=C/C(=O)OCC(=O)Nc2cc(C(F)(F)F)ccc2Cl)c1 returned BB579 growth dn -28, RAM inhibit 12*, Yeast lifespan up 4, Measles CPE 9 and RAM efflux-def 1.
`CCCN(CC1CC1)C(=O)COC(=O)c1ccc(CNS(=O)(=O)c2ccc(F)c(Cl)c2)cc1` gave BB579 growth dn -11, RAM inhibit 12*, Yeast lifespan up 3, Measles CPE 22 and RAM efflux-def 1.
Screening CCCNC(=O)NC(=O)COC(=O)c1ccc(S(=O)(=O)N(C)c2ccccc2OC)cc1 returned RAM inhibit 0.
Screening COCCCNc1nc(SCc2ccccc2)nc2sc3c(c12)CCC3 returned BB579 growth dn -32, RAM inhibit 16*, Yeast lifespan up -18, Measles CPE 8 and RAM efflux-def 6.
Screening O=C(O)CC1S/C(=N/N=C/c2ccc(Br)cc2)N(c2ccccc2)C1=O (configuration not stated) returned RAM inhibit 13* and RAM efflux-def 2.
`Cc1ccc2cc(C=O)c(Cl)nc2c1` gave RAM inhibit 0.
`O=C(Nc1ccc(Cl)cc1)Nc1ccc(S(=O)(=O)Nc2ncccn2)cc1` gave RAM inhibit 5.
For O=C(/C=C/c1cccc([N+](=O)[O-])c1)NCCSCc1ccccc1Cl the results were BB579 growth dn -33, RAM inhibit 12*, Yeast lifespan up -3, Measles CPE 5 and RAM efflux-def 2.
NC(=S)NNc1c(F)c(F)c(F)c(F)c1F was read as RAM inhibit 1.
`Cc1nnc(SCC(=O)OC2CC(C)CCC2C(C)C)[nH]c1=O` (configuration not stated) gave BB579 growth dn -1, RAM inhibit 6, Yeast lifespan up 3 and Measles CPE 3.
Screening CCOC(=O)C1(CCOc2ccccc2)CCN(C(=O)c2ccc(-n3cccn3)cc2)CC1 returned RAM inhibit 19* and RAM efflux-def 1.
For CCOC(=O)C1=C(O)/C(=C/c2ccc(OCC(=O)O)c(OC)c2)SC1=Nc1ccc(OC)cc1 the results were BB579 growth dn -35, RAM inhibit 14*, Yeast lifespan up 5, Measles CPE 14 and RAM efflux-def 9.
Screening Nc1cc(Cl)ccc1N1CCCCCC1 returned RAM inhibit -1.
`COc1ccc(/C=C/C(=O)C23CC4CC(CC(C4)C2)C3)cc1CN1CCOCC1` gave RAM inhibit 1.
`CN(C)c1ccnc2sc3c(SCc4ccc(Cl)cc4)ncnc3c12` gave BB579 growth dn -14, RAM inhibit 19*, Yeast lifespan up 7, Measles CPE 6 and RAM efflux-def 6.
O=C(CNS(=O)(=O)c1ccc2ccccc2c1)OCc1csc(-c2ccccc2)n1 was read as BB579 growth dn -60, RAM inhibit 14*, Yeast lifespan up 2, Measles CPE 14 and RAM efflux-def 3.
`Cc1cc(NC(=O)CCSc2ccccc2)ccc1Br` gave BB579 growth dn -7, RAM inhibit 14*, Yeast lifespan up -8, Measles CPE 31 and RAM efflux-def 2.
For COc1ccc(C(C)(C)C)cc1NC(=O)COC(=O)c1cc(SC)ccc1Cl the results were BB579 growth dn -24, RAM inhibit 13*, Yeast lifespan up -3, Measles CPE 2 and RAM efflux-def 4.
Screening Cc1oc2ccc(OC(=O)COc3c(F)c(F)c(F)c(F)c3F)cc2c1C(=O)OC(C)C returned BB579 growth dn -26, RAM inhibit 13*, Yeast lifespan up 4, Measles CPE 12 and RAM efflux-def 2.
Screening CCOC(=O)c1ccc(NC(=O)CSc2nnc(-c3cccs3)n2CC)cc1 returned BB579 growth dn -32, RAM inhibit 1, Yeast lifespan up -14 and Measles CPE 11.
For O=C(C1CC1)N(Cc1ccco1)c1nc(-c2ccccc2)cs1 the results were BB579 growth dn -13, RAM inhibit 12*, Yeast lifespan up -16, Measles CPE 8 and RAM efflux-def 3.
For O=C(NCc1cccc(C(F)(F)F)c1)c1cccc(S(=O)(=O)NCc2ccccc2)c1 the results were BB579 growth dn -27, RAM inhibit 3, Yeast lifespan up 8 and Measles CPE 19.
COc1ccc(N2CCN(c3ncccn3)CC2)cc1 was read as BB579 growth dn -30, RAM inhibit 2, Yeast lifespan up -7 and Measles CPE 28*.
CCOC(=O)C1CN(S(=O)(=O)c2cccc(C(F)(F)F)c2)c2cc(CC(=O)OC)ccc2O1 (configuration not stated) was read as BB579 growth dn -34, RAM inhibit 16*, Yeast lifespan up -5, Measles CPE 22 and RAM efflux-def 2.
C=CCn1c(=O)c(C(=O)Nc2ccccc2C(=O)OCC)c(O)c2ccccc21 was read as BB579 growth dn -54, RAM inhibit 14*, Yeast lifespan up 12, Measles CPE 4 and RAM efflux-def 2.
Screening O=C(NC(=S)N1CCN(c2ccccn2)CC1)c1ccco1 returned RAM inhibit 0.
COc1cc(C(c2sc3nc(C)nn3c2O)N2CCN(c3ccccc3)CC2)cc(OC)c1OC (configuration not stated) was read as BB579 growth dn -33, RAM inhibit 16*, Yeast lifespan up -10, Measles CPE 11 and RAM efflux-def 2.
Screening Cc1ccc(S(=O)(=O)N2CCC(=O)N(C(COCc3cccc(Cl)c3)Cc3ccccc3)CC2)cc1 (configuration not stated) returned BB579 growth dn -38, RAM inhibit 15*, Yeast lifespan up 12, Measles CPE 7 and RAM efflux-def 4.
Cc1cc(C)c(NC(=O)/C(=C/c2ccccc2)c2ccccc2)c(C)c1 was read as BB579 growth dn -4, RAM inhibit 13*, Yeast lifespan up 59, Measles CPE 13 and RAM efflux-def 3.
For COc1ccc(Br)cc1/C=C/C(=O)Nc1ccc2ccccc2c1 the results were BB579 growth dn -47, RAM inhibit 4, Yeast lifespan up 0 and Measles CPE 19.

Source: PubChem
